Results pooled from the literature.
Protocols differ between the studies behind these lines.
Target: Interferon-induced, double-stranded RNA-activated protein kinase (EIF2AK2, Homo sapiens, UniProt P19525)

COc1ncc2cc3ccccc3nc2c1C#N  remaining binding (cell-free assay, competition with immobilised ligand; 5 µM): 100%
O=C(NCc1ncc(C(F)(F)F)cc1Cl)c1ccc2c(c1)C1(CCS(=O)(=O)CC1)[C@@H](C1CC1)N2S(=O)(=O)c1ccc(F)cc1  remaining binding (cell-free assay, competition with immobilised ligand; 1 µM): 97%
O=C(c1ccc(Nc2ncc(Cl)c(-c3ccc(Cl)s3)n2)cc1)N1CCC(N2CCCC2)CC1  remaining binding (binding, competition with immobilised ligand; 1 µM): 14%
CC(=O)N1CCC(c2ccc(C(=O)NC(=N)N)cc2C(F)(F)F)CC1  remaining binding (cell-free assay, competition with immobilised ligand; 1 µM): 100%
CN(c1nccc(-c2cnn3ncccc23)n1)C1CC1  remaining binding (binding; 1 µM): 100%
CCOC(=O)c1cc2cc(-c3cc(C(=O)NCc4ccc(C(=O)O)cc4)nn3C)ccc2[nH]1  remaining binding (cell-free assay, competition with immobilised ligand; 0.1 µM): 100%
c1cnn2ncc(-c3ccnc(N4CCC45COC5)n3)c2c1  remaining binding (binding; 1 µM): 100%
O=C(NCCCN1CCOCC1)c1ccc(Nc2nccc(-c3cc4ccccc4s3)n2)cc1  remaining binding (binding, competition with immobilised ligand; 1 µM): 64%
Nc1ncc2c(n1)-c1c([nH]c3ccc(C#CC4CC4)cc13)CCCC2  remaining binding (binding, competition with immobilised ligand; 1 µM): 100%
CN(C)c1nccc(-c2cnn3ncccc23)n1  remaining binding (binding; 1 µM): 100%
O=C(O)c1cc(-c2ccc(C3CCNCC3)cc2)c2ccc(-c3ccc(C(F)(F)F)cc3)cc2c1  remaining binding (cell-free assay, competition with immobilised ligand; 1 µM): 100%
Cc1cnc(Nc2ccc(C(=O)N3CCC(N4CCCC4)CC3)cc2)nc1-c1cc2ccccc2s1  remaining binding (binding, competition with immobilised ligand; 1 µM): 7%
CN(C)C(=O)Cn1cc(-c2nc(C3(c4ccc(-c5cnc(N)nc5)cc4)CC3)no2)cn1  remaining binding (cell-free assay, competition with immobilised ligand; 1 µM): 100%
N[C@H]1CCN(c2nccc(-c3cnn4ncccc34)n2)C1  remaining binding (binding; 1 µM): 100%
CS(=O)(=O)N1CCCC(NC(=O)[C@H](CCC2CCCCC2)NC(=O)c2ccc(CNC(=O)c3cnc4ccccn34)cc2)C1 (some centres unmarked)  remaining binding (cell-free assay, competition with immobilised ligand; 0.1 µM): 47%
O=C(Nc1c[nH]nc1C(=O)NC1CCNCC1)c1cc(F)cc(F)c1  remaining binding (binding, competition with immobilised ligand; 1 µM): 100%
COc1ccnn2ncc(-c3ccnc(N(C)C)n3)c12  remaining binding (binding; 1 µM): 100%
COc1cnc(Nc2cccc(S(N)(=O)=O)c2)nc1N1CCN(c2ccccc2)CC1  remaining binding (binding, competition with immobilised ligand; 1 µM): 97%
CC1CCCN1c1nccc(-c2cnn3ncccc23)n1 (centres unmarked)  remaining binding (binding; 1 µM): 100%
CCN1CCN(Cc2ccc(C(=O)Nc3ccc(C)c(Oc4ccc5c(c4)CC(=O)N5)c3)cc2C(F)(F)F)CC1  remaining binding (binding, competition with immobilised ligand; 1 µM): 96%
